These results are taken from ChEMBL document CHEMBL1126042, “Reversible inhibitors of the gastric (H+/K+)-ATPase. 2. 1-Arylpyrrolo[3,2-c]quinolines: effect of the 4-substituent” (J Med Chem, 1992).

The first assay deals with T1, Potassium-transporting ATPase (Rattus norvegicus, UniProt P09626). Kind of assay: Inhibition of rat isolated gastric (H(+)/K(+))-ATPase. In kind it is tissue-based, Stomach.
T1 sequence (P09626 whole entry): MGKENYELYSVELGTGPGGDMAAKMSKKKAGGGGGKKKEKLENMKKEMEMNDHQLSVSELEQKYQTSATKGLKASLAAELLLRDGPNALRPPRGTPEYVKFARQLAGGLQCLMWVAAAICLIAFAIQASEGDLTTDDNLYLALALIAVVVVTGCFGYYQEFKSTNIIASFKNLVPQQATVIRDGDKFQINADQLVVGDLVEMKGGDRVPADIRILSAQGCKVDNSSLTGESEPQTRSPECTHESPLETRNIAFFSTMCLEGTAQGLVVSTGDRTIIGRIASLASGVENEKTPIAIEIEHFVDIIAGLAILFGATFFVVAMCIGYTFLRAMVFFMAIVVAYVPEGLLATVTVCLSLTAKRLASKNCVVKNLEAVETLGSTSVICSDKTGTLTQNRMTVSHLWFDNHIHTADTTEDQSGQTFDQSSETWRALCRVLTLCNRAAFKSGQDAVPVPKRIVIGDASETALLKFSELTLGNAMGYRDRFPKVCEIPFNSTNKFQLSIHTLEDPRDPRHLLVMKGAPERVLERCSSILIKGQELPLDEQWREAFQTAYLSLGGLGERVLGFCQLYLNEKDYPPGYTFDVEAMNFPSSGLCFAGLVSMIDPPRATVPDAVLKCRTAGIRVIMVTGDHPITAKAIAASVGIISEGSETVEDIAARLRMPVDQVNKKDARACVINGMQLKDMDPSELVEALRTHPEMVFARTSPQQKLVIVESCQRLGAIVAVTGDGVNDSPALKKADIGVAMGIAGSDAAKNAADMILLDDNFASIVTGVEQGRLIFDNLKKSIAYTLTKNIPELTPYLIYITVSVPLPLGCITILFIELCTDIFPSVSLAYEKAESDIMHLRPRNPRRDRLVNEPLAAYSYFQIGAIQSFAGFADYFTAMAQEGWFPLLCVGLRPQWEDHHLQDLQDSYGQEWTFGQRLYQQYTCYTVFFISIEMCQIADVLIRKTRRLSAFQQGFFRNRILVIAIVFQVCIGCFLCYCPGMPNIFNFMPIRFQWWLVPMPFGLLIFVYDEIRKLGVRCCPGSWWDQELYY
T1 sequence (P18598 whole entry, further chain): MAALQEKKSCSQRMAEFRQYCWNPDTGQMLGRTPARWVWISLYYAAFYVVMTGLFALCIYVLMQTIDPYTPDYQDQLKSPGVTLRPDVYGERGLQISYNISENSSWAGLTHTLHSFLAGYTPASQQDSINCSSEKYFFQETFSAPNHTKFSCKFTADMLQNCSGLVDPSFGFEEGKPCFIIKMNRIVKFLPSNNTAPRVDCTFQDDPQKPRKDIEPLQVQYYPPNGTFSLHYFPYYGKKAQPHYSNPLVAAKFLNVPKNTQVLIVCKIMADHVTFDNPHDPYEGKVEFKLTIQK
Details: not given
An outline of the steps:
(§1)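 (H+/K+)-ATPase activity measured in lyophilized gastric vesicles; compounds dissolved in DMSO, then diluted into pH 7.0 buffer. IC50 given as mean ± range (n = 2) or as a single observed value (n = 1).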
As for `Cc1ccccc1N1CCc2c(NC(N)=O)nc3c(C)cccc3c21`, the IC50 – broadly, the concentration that inhibits the measured activity by half – is 1990 nM. That is a single-digit micromolar value.
Compound `CNc1nc2c(OC)cccc2c2c1CCN2c1ccccc1C` returned an IC50 of 250 nM.
Compound `CNc1nc2c(C)cccc2c2c1ccn2-c1ccccc1C` showed an IC50 of 290 nM.
In the case of `Cc1ccccc1N1CCc2c(N)nc3c(C)cccc3c21`, inhibition was half-maximal at 220 nM (IC50).
Regarding `Cc1ccccc1-n1ccc2c(NCCCO)nc3c(C)cccc3c21`, the IC50 was determined as 410 nM.
Compound `CCOC(=O)c1cc(Nc2ccccc2C)c2cccc(OC)c2n1` registered an IC50 of 850 nM.
Consider `CNC(=O)Nc1nc2c(C)cccc2c2c1CCN2c1ccccc1C`, for which the IC50 was determined as 4970 nM.
As for `COc1ccccc1N1CCc2c(N)nc3c(OC)cccc3c21`, the 50% inhibitory concentration (IC50) amounted to 440 nM.
Turning to `Cc1ccccc1-n1ccc2c(NCCO)nc3c(C)cccc3c21`, the IC50 is 170 nM. This IC50 lies about 2.6-fold lower than the previous one.
The compound `COc1cccc2c3c(c(NCCO)nc12)CCN3c1ccccc1C` yielded an IC50 of 280 nM. This IC50 is about 1.6-fold higher than that of the compound before.
Compound `Cc1ccccc1N1CCc2cnc3c(C)cccc3c21` returned an IC50 of 980 nM.
The compound `COc1ccccc1N1CCc2cnc3c(OC)cccc3c21` displayed an IC50 of 1290 nM.
In turn, `Cc1ccccc1N1CCc2c(CO)nc3ccccc3c21` came in with an IC50 of 1230 nM.
`COc1cccc2c1nc(C)c1ccn(-c3ccccc3C)c12` returned a half-maximal inhibitory concentration (IC50) of 640 nM.
`CNc1nc2c(C)cccc2c2c1CCN2c1ccc(OC)cc1C` registered an IC50 of 280 nM.
As to `Cc1ccccc1N1CCc2c1nc1c(C)cccc1c2Nc1ccccc1`, the IC50 was 1100 nM.
Compound `COc1ccccc1N1CCc2c1c1cccc(OC)c1[nH]c2=O` gave an IC50 of 33400 nM.
With `Cc1ccccc1N1CCc2c(N(C)C)nc3c(C)cccc3c21`, the IC50 stood at 1030 nM.
Compound `CNc1nc2c(C)cccc2c2c1CCN2c1ccccc1C` had an IC50 of 180 nM.
As to `Cc1ccccc1-n1ccc2c(NCCCCO)nc3c(C)cccc3c21`, half-maximal inhibition (IC50) required 220 nM.

The target in a further assay is Potassium-transporting ATPase (Rattus norvegicus, UniProt P09626+P18598). As to the kind of experiment: The compound was evaluated for the inhibition of gastric (H(+)/K(+))-ATPase; Compound was insoluble. Type of assay: protein-complex assay, Stomach.
Potassium-transporting ATPase (Rattus norvegicus, UniProt P09626+P18598), sequence (P09626 whole entry): as the sequence (P09626 whole entry) above
Potassium-transporting ATPase (Rattus norvegicus, UniProt P09626+P18598), sequence (P18598 whole entry): as the sequence (P18598 whole entry, further chain) above
Details: not given
The gist of the method:
as §1
In the case of `COc1cccc2c3c(c(C(=O)Nc4ccccc4C)nc12)CCN3c1ccccc1C`, the IC50 entry is “Insoluble”.

A further assay has as its system Canis familiaris. As to the kind of experiment: The compound was evaluated for the gastric antisecretory activity in the Heidenhain pouch dog for a dose of 1 umol/kg on intravenous administration. Conditions: Canis lupus familiaris, Stomach. In kind it is functional. The gist of the method:
(§2)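 Conscious Heidenhain pouch dogs dosed intravenously; inhibition of gastric acid secretion measured.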
Take `Cc1ccccc1N1CCc2c(N)nc3c(C)cccc3c21`: the inhibition in vivo (usually the percentage by which the read-out fell short of the control) at 1 µmol/kg turned out to be 53%.

Another assay has as its target T2, Potassium-transporting ATPase (Rattus norvegicus) (UniProt P09626+P18598). Kind of assay: The compound was evaluated for the inhibition of gastric H+/K+ ATPase at 10 uM. Type of assay: tissue-based. The conditions noted are these: Stomach.
For the compound `Cc1ccccc1-n1ccc2c(Cl)nc3c(C)cccc3c21`, the inhibition (commonly the share of the control response that was lost under treatment) stood at 2%.
Compound `Cc1ccccc1N1CCc2c(Cl)nc3c(C)cccc3c21` came in with an inhibition of 25%.

In another assay the target is T2, Potassium-transporting ATPase (Rattus norvegicus). As to the kind of experiment: The compound was evaluated for the inhibition of gastric (H(+)/K(+))-ATPase at 30 uM. Conditions: Stomach.
As to `COc1nc2c(C)cccc2c2c1CCN2c1ccccc1C`, the inhibition was 0%.
Compound `CSc1nc2c(C)cccc2c2c1CCN2c1ccccc1C` yielded an inhibition of 0%.

The next assay shares this target. Kind of assay: The compound was evaluated for the inhibition of gastric H+/K+ ATPase at 100 uM. In kind it is tissue-based. Conditions: Stomach.
For the compound `Cc1ccccc1-n1ccc2c(Cl)nc3c(C)cccc3c21`, the inhibition was determined as 30%.

A further assay deals with T1, Potassium-transporting ATPase. Kind of assay: The compound was evaluated for the inhibition of gastric H+/K+ ATPase. In kind it is tissue-based, Stomach.
Details: not given
The gist of the method:
as §1
`COc1ccccc1N1CCc2c(Cl)nc3c(OC)cccc3c21` displayed an IC50 of 10700 nM.

Another assay relates to Rattus norvegicus. As to the kind of experiment: The compound was evaluated for the gastric antisecretory activity in the lumen-perfused rat on intravenous administration. Type of assay: functional. Conditions: Stomach.
For the compound `Cc1ccccc1N1CCc2c(N)nc3c(C)cccc3c21`, the ED50 (usually the midpoint of the dose-response relation) was found to be 4.3 µmol/kg.
For `CCOC(=O)c1cc(Nc2ccccc2C)c2cccc(OC)c2n1`, the 50% effect level (ED50) was put at a dose of 8.2 µmol/kg.
`Cc1ccccc1N1CCc2cnc3c(C)cccc3c21` came in with an ED50 of 16.2 µmol/kg.
In the case of `COc1cccc2c1nc(C)c1ccn(-c3ccccc3C)c12`, it took a dose of 7.08 µmol/kg to reach the 50% effect level (ED50).
The same measure, in the same setting: in the case of `Cc1ccccc1N1CCc2c(N(C)C)nc3c(C)cccc3c21` it was 7.2 µmol/kg; in that of `CNc1nc2c(C)cccc2c2c1CCN2c1ccccc1C`, 2.8 µmol/kg.

In another assay the test system is Rattus norvegicus. As to the kind of experiment: The compound was evaluated for the percentage inhibition of rat gastric secretion at a dose of 10 umol/kg on intravenous administration. The conditions noted are these: Stomach. In kind it is functional.
`COc1ccccc1N1CCc2c(Cl)nc3c(OC)cccc3c21` returned an inhibition in vivo at 10 µmol/kg of 19%.
On to `Cc1ccccc1N1CCc2c(Cl)nc3c(C)cccc3c21`, for which the inhibition in vivo at 10 µmol/kg stood at 15%.

The next assay deals with Rattus norvegicus. As to the kind of experiment: The compound was evaluated for the percentage inhibition of rat gastric secretion at a dose of 10 umol/kg on intravenous administration; d = Compound was too insoluble for intravenous administration. Type of assay: functional, organism-based. Conditions: Stomach.
With `COc1nc2c(C)cccc2c2c1CCN2c1ccccc1C`, the inhibition entry is recorded as “Too insoluble”.
Consider `Cc1ccccc1N1CCc2c(NC(N)=O)nc3c(C)cccc3c21`, for which the inhibition result is recorded as “Too insoluble”.
In the case of `COc1ccccc1N1CCc2c(O)nc3c(OC)cccc3c21`, the inhibition entry is “Too insoluble”.
Same read-out and setting: the same measure for `CNC(=O)Nc1nc2c(C)cccc2c2c1CCN2c1ccccc1C`: “Too insoluble”; for `CSc1nc2c(C)cccc2c2c1CCN2c1ccccc1C`: “Too insoluble”.

The next assay concerns the target T2, Potassium-transporting ATPase (Rattus norvegicus). Kind of assay: The compound was evaluated for the inhibition of gastric (H(+)/K(+))-ATPase at 100 uM. Type of assay: protein-complex assay. The conditions noted are these: Stomach.
The compound `Cc1ccccc1N1CCc2c1nc1c(C)cccc1c2Cl` gave an inhibition of 8%.

A further assay deals with Canis familiaris. As to the kind of experiment: The compound was evaluated for the gastric antisecretory activity in the Heidenhain pouch dog for a dose of 1 umol/kg on intravenous administration. Type of assay: functional. Conditions: Canis lupus familiaris, Stomach. An outline of the steps:
as §2
`CNc1nc2c(C)cccc2c2c1CCN2c1ccccc1C` returned an inhibition in vivo at 1 µmol/kg of 67%.

In another assay the test system is Rattus norvegicus. As to the kind of experiment: Percentage inhibition of rat gastric secretion following 10 uM/Kg i.v.
Details: not given
On to `CNc1nc2c(OC)cccc2c2c1CCN2c1ccccc1C`, for which the Inhibition – broadly, how much of the control response was suppressed – is reported as 49%.
Same read-out and setting: in the case of `CNc1nc2c(C)cccc2c2c1ccn2-c1ccccc1C` it was 61%; in that of `Cc1ccccc1N1CCc2c(N)nc3c(C)cccc3c21`, 63%.
Consider `Cc1ccccc1-n1ccc2c(NCCCO)nc3c(C)cccc3c21`, for which the Inhibition came out at 30%.
The compound `COc1ccccc1N1CCc2c(N)nc3c(OC)cccc3c21` gave an Inhibition of 20%.
Regarding `Cc1ccccc1-n1ccc2c(NCCO)nc3c(C)cccc3c21`, the Inhibition is 48%.
In the case of `COc1cccc2c3c(c(NCCO)nc12)CCN3c1ccccc1C`, the Inhibition was determined as 67%.
Same read-out and setting: in the case of `Cc1ccccc1N1CCc2cnc3c(C)cccc3c21` it was 47%.
The compound `COc1ccccc1N1CCc2cnc3c(OC)cccc3c21` yielded an Inhibition of 31%.
For `Cc1ccccc1N1CCc2c(CO)nc3ccccc3c21`, the Inhibition stood at 33%.
As to `COc1cccc2c1nc(C)c1ccn(-c3ccccc3C)c12`, the Inhibition was 48%.
As for `CNc1nc2c(C)cccc2c2c1CCN2c1ccc(OC)cc1C`, the Inhibition worked out at 67%.
`Cc1ccccc1N1CCc2c1nc1c(C)cccc1c2Nc1ccccc1` showed an Inhibition of 0%.
Turning to `Cc1ccccc1N1CCc2c(N(C)C)nc3c(C)cccc3c21`, the Inhibition is reported as 56%.
`CNc1nc2c(C)cccc2c2c1CCN2c1ccccc1C` had an Inhibition of 72%.
On to `Cc1ccccc1-n1ccc2c(NCCCCO)nc3c(C)cccc3c21`, for which the Inhibition is 47%.

The next assay deals with Canis familiaris. As to the kind of experiment: The compound was evaluated for the gastric antisecretory activity in the Heidenhain pouch dog for a dose of 4 umol/kg on intravenous administration. In kind it is functional. The conditions noted are these: Canis lupus familiaris, Stomach. The gist of the method:
as §2
The compound `CNc1nc2c(C)cccc2c2c1CCN2c1ccccc1C` displayed an inhibition in vivo at 4 µmol/kg of 95%.
